Active and inactive are the calls of the source. No cut-off for these calls is given here.
What was measured:
A549 [1] = assay: Anticancer activity against human A549 lung cancer cells assessed as decrease in cell viability at 10 uM after 24 hrs relative to control by MTT assay; type: functional
Method in brief: (§1)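 A549 cells exposed to compound in culture medium; viability measured by MTT assay and expressed as % of untreated control (100%).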

A549 [2] = assay: Anticancer activity against human A549 lung cancer cells assessed as decrease in cell viability at 10 uM after 48 hrs relative to control by MTT assay; type: functional; method in brief: as §1
A549 [3] = assay: Anticancer activity against human A549 lung cancer cells assessed as decrease in cell viability at 20 uM after 24 hrs relative to control by MTT assay; type: functional, cell-based; method in brief: as §1
A549 [4] = assay: Anticancer activity against human A549 lung cancer cells assessed as decrease in cell viability at 20 uM after 48 hrs relative to control by MTT assay; type: functional; method in brief: as §1
A549 [5] = assay: Effect on human A549 lung cancer cell morphology assessed as vacuolation of cells at 20 uM after 24 hrs by inverted phase contrast microscopy; type: functional, cell-based
Method in brief: (§2)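 A549 cells treated at 20 µM; morphology photographed at 200× under an inverted phase contrast microscope.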

A549 [6] = assay: Induction of autophagy in human A549 lung cancer cells assessed as acidic vesicle level at 20 uM after 24 hrs by acridine orange staining; type: functional, cell-based
Method in brief: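 A549 cells treated 24 h; acidic cellular compartment volume visualized by acridine orange staining under fluorescence microscope (200×); compared with control, n = 3.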

A549 [7] = assay: Induction of necrosis in human A549 lung cancer cells assessed as LDH activity at 10 uM after 48 hrs; type: functional, cell-based
Method in brief: (§3)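 A549 cells treated at 10 or 20 µM for 48 h; LDH activity measured in culture medium as necrosis marker; compared with control, n = 4.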

A549 [8] = assay: Induction of necrosis in human A549 lung cancer cells assessed as LDH activity at 20 uM after 48 hrs; type: functional, cell-based; method in brief: as §3
A549 [9] = assay: Effect on human A549 lung cancer cell morphology assessed as rounding and detachment of cells at 20 uM after 48 hrs relative to control by inverted phase contrast microscopy; type: functional, cell-based; method in brief: as §2
A549 [10] = assay: Effect on human A549 lung cancer cell morphology assessed as rounding and detachment of cells at 20 uM after 24 hrs by inverted phase contrast microscopy; type: functional, cell-based; method in brief: as §2
A549 [11] = assay: Induction of apoptosis in human A549 lung cancer cells assessed as nuclear DNA fragmentation at 20 uM after 48 hrs by hoechst 33258 staining; type: functional, cell-based
Method in brief: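 A549 cells treated at 20 µM for 48 h; chromatin condensation and DNA fragmentation visualized by Hoechst 33258 staining under fluorescence microscope (200×); compared with control, n = 3.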

A549 [12] = assay: Effect on human A549 lung cancer cell morphology assessed as vacuolation of cells at 20 uM after 48 hrs relative to control by inverted phase contrast microscopy; type: functional, cell-based; method in brief: as §2

Structure (SMILES)	Activity (A549 [1])	Activity (A549 [2])	Activity (A549 [3])	Activity (A549 [4])	Activity (A549 [5])	Activity (A549 [6])	Activity (A549 [7])	Activity (A549 [8])	Activity (A549 [9])	Activity (A549 [10])	Activity (A549 [11])	Activity (A549 [12])
CC(C)(C)c1ccc(Cn2nc(-c3ccccc3)cc2C(=O)NCCc2ccc(F)cc2)cc1	inactive	inactive	inactive	inactive								
COc1cccc(CCNC(=O)c2cc(-c3ccccc3)nn2Cc2ccc(C(C)(C)C)cc2)c1	inactive	inactive	inactive	inactive								
CC(C)(C)c1ccc(Cn2nc(-c3ccc(Cl)cc3)cc2C(=O)NCCc2ccccc2F)cc1	Active	Active	Active	Active	Active	Active	inactive	inactive	Active			
CC(C)(C)c1ccc(Cn2nc(-c3ccccc3)cc2C(=O)NCCc2ccccc2)cc1	inactive	inactive	inactive	inactive								
COc1cccc(CCNC(=O)c2cc(-c3ccc(Cl)cc3)nn2Cc2ccc(C(C)(C)C)cc2)c1	45.52%	24.07%	Active	10.43%			inactive	inactive	Active	Active	Active	
CC(C)(C)c1ccc(Cn2nc(-c3ccc(Cl)cc3)cc2C(=O)NCCc2ccc(F)cc2)cc1	Active	Active	Active		Active	Active	inactive	inactive				Active
CC(C)(C)c1ccc(Cn2nc(-c3ccc(Cl)cc3)cc2C(=O)NCCc2ccccc2)cc1	59.32%	44.46%	Active				inactive	inactive	Active	Active	Active	
CC(C)(C)c1ccc(Cn2nc(-c3ccccc3)cc2C(=O)NCCc2ccccc2F)cc1	inactive	inactive	inactive	inactive								

From ChEMBL document CHEMBL1155990, “Synthesis of novel pyrazole carboxamide derivatives and discovery of modulators for apoptosis or autophagy in A549 lung cancer cells” (2009)
